INS promoter act: TRM-6 insulin promoter activation; TRM-6 cells (human fetal islet line), insulin promoter eGFP reporter, imaging; plate-scaled: unstimulated 0, stimulated control 100; activation, % at 2 µM; hit rate 0.81% among 130,000;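 active = activation at 2 µM above a set limit, confirmed on inspection of the cell images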;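 note: share of cells whose green reporter signal exceeds an intensity cutoff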
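Assay system: TRM-6 human fetal islet cells, insulin promoter–eGFP reporter; Also added: 0.75 µM tamoxifen as reporter inducer; Schedule: 15 h tamoxifen pre-treatment, 48 h compound treatment at 37 °C; Signal: fixed-cell fluorescence microscopy, eGFP plus Hoechst; Read-out: percent activation from GFP-positive cell fraction; Control set: stimulated and unstimulated wells.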
* marks the source's active call; other numbers are inactive results. Shown is part of a subset that was picked to be rich in hits.

SMILES	INS promoter act
CCc1nc(SCC(=O)Nc2nnc(CC)s2)c2c(C)c(C)sc2n1	253.8*
Cc1ccc(-n2nnnc2SCC(=O)N2CCCCC2)cc1	2.9
O=C1C2CC(O)CN2C(=O)N1c1ccccc1 (centres undefined)	0.0
CCOC(=O)NC(c1ccccc1)C1CCCCC1=O (centres undefined)	-8.3
Cc1nnsc1SCCNC(=O)c1ccc(F)cc1	6.7
CCNC(=O)CN(C1CCCCC1)S(C)(=O)=O	0.0
CCOC(=O)COc1ccc(S(=O)(=O)NCCC2=CCCCC2)cc1	9.3
Cc1ccnc(SCc2cc(=O)c(OC(=O)c3ccccc3)co2)n1	427.8*
COC(=O)COc1ccc(S(=O)(=O)Nc2ccc3c(c2)OCO3)cc1Cl	227.6
Cc1ccc2c(c1)c(C)c(C)n2CC(O)CN1CCOCC1 (centres undefined)	533.3*
Nc1nc2nc(-c3ccc(OCc4ccccc4)cc3)cc(C(F)(F)F)n2n1	-3.4
Cc1ccc(S(=O)(=O)NCCNC(=O)C2CCCNC2=O)cc1 (centres undefined)	-8.1
c1ccc2c(CCNc3ncnc4nc[nH]c34)cccc2c1	276.2
CCCc1nnc(SCC(=O)N2CCOCC2)n1C	153.3
CSc1ccc(S(=O)(=O)Nc2c(C)cccc2C)cc1	-90.9
N#CCCN(Cc1cccnc1)C(=O)Nc1cccc(Cl)c1	8.3
c1ccc2[nH]c(CN3CCOCC3)nc2c1	-2.9
CC(C)=CCC(C)(C)C1OCCN1C(=O)Nc1ccccc1 (centres undefined)	-8.6
Clc1cccc(NCc2cn3cccnc3n2)c1	-7.1
CC(=O)N(C(C)=O)S(=O)(=O)c1ccc(N=NN2CCOCC2)cc1	113.3
Cc1cccc(NC(=S)N2CCC(N(C)CC3CCCO3)CC2)c1 (centres undefined)	6.7
CCCn1c(=O)n(C)c(=O)c2c(SCC(=O)NCc3ccco3)nc(C3CC3)nc21	-2.9
CCn1nnnc1NCc1ccc(OCc2c(F)cccc2Cl)c(OC)c1	107.1
Cc1ccc(OCc2ccc(C(=O)Nc3nc4ccccc4n3C)o2)c([N+](=O)[O-])c1	6.7
COC(=O)c1ccc(-c2ccco2)n1Cc1nc(-c2ccc(OC)c(OC)c2)oc1C	0.0
SMILES	INS promoter act
CCOC(=O)c1ccc(NC(=O)C(=O)NCc2ccc(/C=C(/C#N)C(=O)NCCOC)o2)cc1	-7.1
Cn1cnnc1SCC(=O)N(Cc1ccc2c(c1)OCO2)C1(C(=O)NC2CCCCC2)CCCC1	7.1
O=C(NCc1ccccc1)N1CCN(c2ccc(F)cc2)CC1	7.0
CCC(C)n1ncn(-c2ccc(N3CCN(c4ccc(OC)cc4)CC3)cc2)c1=O (centres undefined)	-3.4
C/C=C/C(=O)N1c2ccccc2C(C)=CC1(C)C	0.0
COC(=O)C(CCSC)NC(=O)c1cccc([N+](=O)[O-])c1 (centres undefined)	9.7
Cc1cccc(-c2cc(C(=O)Nc3ccc4c(c3)OCCO4)c3ccccc3n2)c1	-3.3
CC(=O)c1cccc(NC(=O)/C=C/c2ccc([N+](=O)[O-])s2)c1	614.3*
CCCCOc1ccc(OCCCC)c2c1NC1(N2)C(=O)N(C(C)=O)c2ccccc21	-73.1
O=c1[nH]c(CN2CCN(Cc3ccc4c(c3)OCO4)CC2)nc2ccccc12	2.8
O=C(CN1C(=O)S/C(=C/c2cccnc2)C1=O)N1CCOCC1	-71.4
CCOC(=O)C1CCCN(C(=O)CCc2ccccc2)C1 (centres undefined)	-77.8
CCc1nnc(NC(=O)CSc2nc(-c3ccc(OC)cc3)ns2)s1	-24.6
COc1ccccc1NC(=O)c1cc(Cl)ccc1NC(=O)c1ccco1	-86.4
Cc1ccc(-n2c(CNc3ccc(F)cc3)nnc2SCC(=O)N2CCCC2)cc1	161.5*
CCOC(=O)COc1ccc(S(=O)(=O)Nc2ccc3c(c2)OCCO3)cc1	460.0*
CNC(=O)[C@@H]1C[C@H]1[C@@H](NC(=O)OCc1ccccc1)c1ccccc1	255.0*
CN(C)/C=N/c1sc2c(c1C#N)CC(C)(C)NC2(C)C	271.4
O=C(c1ccccn1)N(Cc1ccco1)C1(C(=O)NC2CCCC2)CCCCC1	80.6*
COc1ccc(/C=N/NC(=O)CCNc2n[nH]c(=O)[nH]c2=O)c(OC)c1	-2.7
Cc1cccc(NC(=S)N(Cc2cccs2)Cc2cc3cc(C)ccc3[nH]c2=O)c1	-7.7
O=C(OC1CCCCC1=O)c1ccc(S(=O)(=O)Nc2ccccc2)cc1 (centres undefined)	-8.6
COc1cc2c(cc1NC(=O)Nc1ccccc1)oc1ccccc12	-6.9
CCN1CCN(S(=O)(=O)c2cc(C)c(OC)cc2C)CC1	-57.1
O=C(Nc1ccc(Cl)cc1)OCCn1nnnc1C(c1ccccc1)N1CCOCC1 (centres undefined)	88.6*
SMILES	INS promoter act
CCCCOC(=O)CNc1n[nH]c(=S)[nH]c1=O	0.0
O=C(Nc1ccc(Br)cc1)c1ccco1	557.1*
COc1ccc(C(=O)c2oc3ccccc3c2N)cc1	306.3
CCOC(=O)NC1(C(F)(F)F)C(=O)N(Cc2ccccc2)C2=C1C(=O)CC(C)(C)C2 (centres undefined)	-2.9
Cc1ccc(S(=O)(=O)CC(C)N2CCN(C3CCCCC3)CC2)cc1 (centres undefined)	103.2
Cc1ccc2nc(NC(=O)c3ccc(OCC4CCCO4)cc3)sc2c1 (centres undefined)	0.0
COc1ccc(NC(=O)CCN2C(=O)C3CC=C(Cl)CC3C2=O)cc1 (centres undefined)	7.1
CCc1ccc(S(=O)(=O)NCc2csc(-c3cccnc3)n2)s1	857.1*
O=C(CSc1nn(-c2ccccc2)c(=S)s1)Nc1ncccn1	376.9*
CCOC(=O)C(Cc1c[nH]c2ccccc12)NC(=O)c1ccco1 (centres undefined)	-9.4
Cc1ccccc1Nc1nc(N)nc(CN(C)Cc2ccccc2Cl)n1	0.0
CN(Cc1cn(-c2ccccc2)nc1-c1cc2ccccc2o1)C(=O)CCC(=O)O	107.7
O=S(=O)(c1ccc(S(=O)(=O)N(Cc2ccccc2)Cc2ccco2)cc1)N1CCCC1	493.8*
C=CCSc1nc2ccccc2c2nc(-c3ccccc3)nn12	5.1
COc1ccc(N2CCN(S(=O)(=O)c3ccc4c(c3)CCCC4)CC2)c([N+](=O)[O-])c1	0.0
Cc1ccc(C)n1-c1sc2c(c1C#N)CCC(C)C2 (centres undefined)	-1.4
N#C/C(=C\c1cn[nH]c1-c1ccccc1)C(=O)NC1CCCCCC1	9.8
CSc1nsc(SC)c1C(=O)N1CCN(S(=O)(=O)c2ccc(C)cc2)C1C (centres undefined)	125.0*
S=C(NCCCn1ccnc1)NC1CCCCC1	-3.3
O=c1c(C(c2ccccc2)c2c(O)sc3ccccc3c2=O)c(O)sc2ccccc12	-80.0
CN1C(=O)CC(C(=O)O)SC1=Nc1ccc(F)cc1 (centres undefined)	425.0*
Cc1nc([N+](=O)[O-])c(Sc2nc3ccc([N+](=O)[O-])cc3[nH]2)n1Cc1ccccc1	3.8
COCCCNC(=S)NNC(=O)C1CC1c1ccc(C(C)(C)C)cc1 (centres undefined)	788.9*
CCOC(=O)C1CCCN(C(=O)Cc2ccc(Cl)cc2)C1 (centres undefined)	85.2*
COc1ccc(NS(=O)(=O)c2ccc(SC)cc2)c(OC)c1	3.6
CC(C)Cn1c(N)c(C(=O)CSc2nnnn2C)c(=O)n(C)c1=O	-8.8
Cc1nc2ccccc2n1C1CC(=O)N(Cc2ccccc2)C1=O (centres undefined)	-7.7
Cc1c2ccccc2nc2c(F)c(NCCO)c(F)c(F)c12	112.1
CCC(C)NS(=O)(=O)c1ccc(S(=O)(=O)N2CCCC3(CCCCC3)C2)cc1 (centres undefined)	142.9
Cc1c(NC(=O)c2n[nH]c(=O)c3ccccc23)c(=O)n(-c2ccccc2)n1C	-3.6

Source: PubChem
